What was measured:
[1] = Cytotoxicity against human SEM cells after 72 hrs by MTT assay; type: functional, cell-based
In short: (§1)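 Cells plated at 8 × 10^3 per well, 18 h at 37 °C, 5% CO2, then fresh medium with graded compound concentrations (DMSO ≤0.25%) for 72 h. Jurkat, SEM, HL-60 grown in RPMI-1640; A549, HeLa, HT-29, MCF-7 in DMEM; 10% FBS with penicillin/streptomycin. MTT viability read-out; IC50 vs 0.25% DMSO controls; mean ± SE of at least three independent experiments.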

HT-29 = experiment: Cytotoxicity against human HT-29 cells after 72 hrs by MTT assay; type: functional, cell-based; conditions: HT-29, 72 h
A549 = experiment: Cytotoxicity against human A549 cells after 72 hrs by MTT assay; type: functional, cell-based; conditions: A549, 72 h
MCF7 = experiment: Cytotoxicity against human MCF7 cells after 72 hrs by MTT assay; type: functional, cell-based; conditions: MCF7, 72 h
HL-60 = experiment: Cytotoxicity against human HL60 cells after 72 hrs by MTT assay; type: functional, cell-based; conditions: HL-60, 72 h
Jurkat = experiment: Cytotoxicity against human Jurkat cells after 72 hrs by MTT assay; type: functional, cell-based; in short: as §1
HeLa = experiment: Cytotoxicity against human HeLa cells after 72 hrs by MTT assay; type: functional, cell-based
[2] = Cytotoxicity against human CEM/VBL100 cells after 72 hrs by MTT assay; type: functional, cell-based; conditions: CEM/VBL100, 72 h
In short: (§2)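 MTT viability test: 8 × 10^3 cells per well settled 18 h at 37 °C, 5% CO2, then given fresh medium with compound (from 10 mM DMSO stocks, final DMSO ≤0.25%) for 72 h. […] CEMVbl-100 is a vinblastine-selected P-gp line; LoVoDoxo is grown in Ham's F12 with 0.1 μg/mL doxorubicin. Resistance index = resistant IC50/parental IC50.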

CCRF-CEM [3] = experiment: Resistance index, ratio of IC50 for human CEM/VBL100 cells to IC50 for human CEM cells; type: functional; in short: as §2
CCRF-CEM [4] = experiment: Cytotoxicity against human CEM cells after 72 hrs by MTT assay; type: functional, cell-based; in short: as §2
Bos taurus [5] = species: Bos taurus; experiment: Displacement of [3H]colchicine from bovine brain tubulin at 1 uM after 20 mins by turbidimetric analysis
[6] = Inhibition of bovine brain tubulin polymerization after 20 mins by turbidimetric analysis; parameters: species or system Bos taurus
In short: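 Bovine brain tubulin (10 μM) preincubated with varying compound concentrations in glutamate buffer at 30 °C, chilled to 0 °C, 0.4 mM GTP added, then warmed to 30 °C in a recording spectrophotometer.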

Bos taurus [7] = species: Bos taurus; experiment: Displacement of [3H]colchicine from bovine brain tubulin at 5 uM after 20 mins by turbidimetric analysis

Row | inhibition (Bos taurus [5]) | IC50 [6] | inhibition (Bos taurus [7]) | Structure (SMILES) | IC50 [1] | IC50 (HT-29) | IC50 (A549) | IC50 (MCF7) | IC50 (HL-60) | IC50 (Jurkat) | IC50 (HeLa) | IC50 [2] | Ratio IC50 (CCRF-CEM [3]) | IC50 (CCRF-CEM [4])
1 | – | – | – | COc1ccc(/C=C\c2cc(OC)c(OC)c(OC)c2)cc1O [COMBRETASTATIN A4] | 5 nM | – | – | – | – | – | – | – | – | –
2 | – | – | – | COC(=O)c1sc2ncccc2c1Nc1cc(OC)c(OC)c(OC)c1 | 348 nM | 542 nM | 3850 nM | 2640 nM | 2920 nM | 1110 nM | – | – | – | –
3 | – | – | – | COC(=O)c1sc2ccccc2c1Nc1cc(OC)c(OC)c(OC)c1 | 179 nM | 299 nM | 2850 nM | 795 nM | 1540 nM | 490 nM | 427 nM | – | – | –
4 | – | – | – | CC[C@]1(O)C[C@@H]2CN(CCc3c([nH]c4ccccc34)[C@@](C(=O)OC)(c3cc4c(cc3OC)N(C)[C@H]3[C@@](O)(C(=O)OC)[C@H](OC(C)=O)[C@]5(CC)C=CCN6CC[C@]43[C@@H]65)C2)C1 [VINBLASTINE] | – | – | – | – | – | – | – | 211 nM | 105 | 2 nM
5 | 71% | 1200 nM | 95% | COC(=O)c1sc2cc(C)ccc2c1Nc1cc(OC)c(OC)c(OC)c1 | 0.7 nM | 1.9 nM | 10.8 nM | 1.2 nM | 20.5 nM | 0.6 nM | 0.31 nM | – | – | –
6 | – | – | – | CCOC(=O)c1sc2ncccc2c1Nc1cc(OC)c(OC)c(OC)c1 | 1850 nM | 2260 nM | 7160 nM | 5280 nM | 6100 nM | 8450 nM | 2100 nM | – | – | –
7 | – | – | – | COC(=O)c1sc2ccc(C)cc2c1Nc1cc(OC)c(OC)c(OC)c1 | 185 nM | 299 nM | 2810 nM | 540 nM | 4720 nM | 727 nM | 398 nM | – | – | –
8 | 54% | 760 nM | 76% | COC(=O)c1sc2c(OC)cccc2c1Nc1cc(OC)c(OC)c(OC)c1 | 2.3 nM | 14.9 nM | 33 nM | 95 nM | 25.6 nM | 56.5 nM | 3.5 nM | – | – | –
9 | – | – | – | CCOC(=O)c1sc2cccc(C)c2c1Nc1cc(OC)c(OC)c(OC)c1 | 1930 nM | 3610 nM | 6250 nM | 4150 nM | 7380 nM | 5670 nM | 2520 nM | – | – | –

Reference: ChEMBL document CHEMBL2331329, “Synthesis and biological evaluation of 2-(alkoxycarbonyl)-3-anilinobenzo[b]thiophenes and thieno[2,3-b]pyridines as new potent anticancer agents” (J Med Chem, 2013)
